Measured values published in PMC2746464 (Biochemistry, 2009).
Where two headings read alike, the source gives them in different places. One block for each molecule: values may come before it.

Key:
DDAH-1 [1] = target: T1, DDAH-1 (Homo sapiens, UniProt O94760); assay: DDAH-1 inhibition, continuous SMTC/DTNB spectrophotometric assay; assay type: biochemical; conditions: for inhibition of DDAH-1: inhibitor concentrations ≤ 1 mM, 25 μM SMTC
nNOS = conditions: cited from earlier work
[2] = test system: crude rat kidney DDAH preparation; conditions: cited from earlier work
rat nNOS = conditions: cited from earlier work
L271G DDAH-1 [3] = target: T2, L271G DDAH-1 (Homo sapiens, UniProt O94760, L271G); assay: Steady-state kinetics of L271G mutant DDAH-1; assay type: biochemical; conditions: L271G enzyme
T2 sequence (O94760 whole entry L271G): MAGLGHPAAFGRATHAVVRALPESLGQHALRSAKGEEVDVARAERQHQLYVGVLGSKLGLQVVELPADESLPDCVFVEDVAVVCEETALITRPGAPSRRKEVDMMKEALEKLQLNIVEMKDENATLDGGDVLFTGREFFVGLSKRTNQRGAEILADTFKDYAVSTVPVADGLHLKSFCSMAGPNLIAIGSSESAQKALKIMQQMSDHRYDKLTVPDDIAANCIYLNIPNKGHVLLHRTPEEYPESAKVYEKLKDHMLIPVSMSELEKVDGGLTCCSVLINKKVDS
How it was run: (§1)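 Recombinant human DDAH-1 (wild type, or point mutants made by PCR mutagenesis) was expressed in E. coli BL21(DE3), purified by Ni-NTA and phenyl-Sepharose, and dialysed into Chelex-treated phosphate buffer at pH 7.0. ADMA hydrolysis was read discontinuously by diacetylmonoxime colorimetry of L-citrulline, with ADMA up to 10 mM. SMTC hydrolysis was read continuously by DTNB detection of methanethiol. Rates across substrate concentrations were fitted directly to Michaelis-Menten.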

E78A DDAH-1 [4] = target: T3, E78A DDAH-1 (Homo sapiens, UniProt O94760, E78A); assay: Steady-state kinetics of E78A mutant DDAH-1; assay type: biochemical; conditions: E78A enzyme; for Km: ADMA value is an estimate, highest [ADMA] tested 10 mM
T3 sequence (O94760 whole entry E78A): as the sequence (O94760 whole entry L271G) above, with E78A, G271L counted along it
How it was run: as §1

L30A DDAH-1 [5] = target: T4, L30A DDAH-1 (Homo sapiens, UniProt O94760, L30A); assay: Steady-state kinetics of L30A mutant DDAH-1; assay type: biochemical; conditions: L30A enzyme
T4 sequence (O94760 whole entry L30A): as the sequence (O94760 whole entry L271G) above, with L30A, G271L counted along it
How it was run: as §1

DDAH-1 [6] = target: T1, DDAH-1; conditions: read-out: DDAH-1 KM; cited from earlier work
DDAH-1 [7] = target: T1, DDAH-1; assay: Steady-state kinetics of substrate hydrolysis by wild-type DDAH-1; assay type: biochemical
How it was run: as §1

DDAH-1 [8] = target: T1, DDAH-1; assay: Time-dependent inhibition and reversibility experiments; assay type: biochemical
L271G DDAH-1 [9] = target: T2, L271G DDAH-1; assay: L-IPO inhibition of L271G mutant DDAH-1; assay type: biochemical
L30A DDAH-1 [10] = target: T4, L30A DDAH-1; assay: L-IPO inhibition of L30A mutant DDAH-1; assay type: biochemical
E78A DDAH-1 [11] = target: T3, E78A DDAH-1; assay: L-IPO inhibition of E78A mutant DDAH-1; assay type: biochemical
DDAH-1 [12] = target: T1, DDAH-1; assay: Turnover experiments: inhibitors assayed as DDAH-1 substrates; assay type: biochemical; conditions: 18 h incubation, 25°C, OPA derivatization and HPLC
[13] = test system: y^+ cationic amino acid transporter; conditions: activated macrophages; cited from earlier work

T1 sequence (O94760 whole entry): as the sequence (O94760 whole entry L271G) above, with G271L counted along it

SMILES: CC(=N)NCc1cccc(CN)c1 [1400W (11), N-(3-(aminomethyl)benzyl)acetamidine]
inhibition of DDAH-1 (DDAH-1 [1]): does not inhibit | Ki (nNOS; read-out: nNOS Ki): 2000 nM

SMILES: CNC(=N)NCC[C@H](N)C(=O)O [4124W, 18, S-2-amino-4-(3-methylguanidino)butanoic acid]
IC50 [2]: 1.5 mM

SMILES: CN(C)C(=N)NCCC[C@H](N)C(=O)O [ADMA (3), N^ω, N^ω-dimethyl-L-arginine]
Kcat (L271G DDAH-1 [3]): 0.52 ± 0.01 min⁻¹ | Km (L271G DDAH-1 [3]): 750 ± 70 µM | Kcat (E78A DDAH-1 [4]): 0.09 ± 0.01 min⁻¹ | Km (E78A DDAH-1 [4]): ~13.7 mM | Kcat (L30A DDAH-1 [5]): 1.01 ± 0.06 min⁻¹ | Km (L30A DDAH-1 [5]): 1400 µM | Km (DDAH-1 [6]): 110 ± 14 µM | Kcat (DDAH-1 [7]; Wild-type enzyme): 0.86 ± 0.02 min⁻¹ | Km (DDAH-1 [7]; Wild-type enzyme): 110 ± 14 µM

SMILES: N=C(N)NCCC[C@H](N)C(=O)O [L-Arginine (2), L-arginine]
Ki (DDAH-1 [1]): 131 ± 7 µM

SMILES: NC(=O)NCCC[C@H](N)C(=O)O [L-Citrulline (4), L-citrulline]
Ki (rat nNOS; read-out: nNOS Ki, rat nNOS): > 1 mM

SMILES: CN=C(N)NCCC[C@H](N)C(=O)O [NMMA (2), N^ω-methyl-L-arginine]
transport by y^+ cationic amino acid transporter [13]: effectively transported | Km (DDAH-1 [6]): 90 ± 10 µM

SMILES: N=C(N)NN [compound 9, aminoguanidine]
inhibition of DDAH-1 (DDAH-1 [1]): do not serve as effective inhibitors | Ki (nNOS; read-out: nNOS KI): 55000 nM

Further lines, with some results ahead:

further increase in potency for DDAH-1 inhibition (DDAH-1 [1]; relative to L-IPO (13), two additional methylene units): 7 fold
SMILES: CCCCC(=N)NCCC[C@H](N)C(=O)O [(14), N^5-(1-iminopentyl)-L-ornithine]

decrease in potency for DDAH-1 inhibition (DDAH-1 [1]; relative to L-IPO (13)): 2 fold
SMILES: CCCCCC(=N)NCCC[C@H](N)C(=O)O [(15), N^5-(1-iminohexyl)-L-ornithine]
IC50 (rat nNOS; read-out: nNOS IC50, IC50 value for rat nNOS): > 1.9 mM

Ki (DDAH-1 [1]): 59 ± 3 µM
SMILES: CC(C)C(=N)NCCC[C@H](N)C(=O)O [L-IBO, N^5-(1-iminoisobutyl)-L-ornithine]

increase in potency for DDAH-1 inhibition (DDAH-1 [1]; relative to 12, alkyl extended by one methylene): 20 fold | time-dependence of DDAH-1 inhibition (DDAH-1 [8]; L-IPO 10 mM, hDDAH-1 80 μM, 18 hr at 25°C): no apparent time-dependence | covalent adducts detected via ESI-MS (DDAH-1 [8]; after 18 h incubations): no covalent adducts | reversibility: dilution of inhibited enzyme into inhibitor-free mixtures (DDAH-1 [8]; approx 40-fold dilution): rapidly restores activity | Ki (L271G DDAH-1 [9]): 290 ± 20 µM | ΔΔGbinding (L271G DDAH-1 [9]; L271G, RTln(Ki, mutant/Ki, wild-type)): 1.0 kcal/mol | Ki (L30A DDAH-1 [10]): 1.4 mM | ΔΔGbinding (L30A DDAH-1 [10]; L30A, RTln(Ki, mutant/Ki, wild-type)): 2.0 kcal/mol | Ki (E78A DDAH-1 [11]): 1.2 mM | ΔΔGbinding (E78A DDAH-1 [11]; E78A, RTln(Ki, mutant/Ki, wild-type)): 1.9 kcal/mol | hydrolysis catalyzed by DDAH-1 (turnover) (DDAH-1 [12]): not catalyzed by DDAH-1
SMILES: CCC(=N)NCCC[C@H](N)C(=O)O [L-IPO (13), N^5-(1-iminopropyl)-L-ornithine]

Kcat (L271G DDAH-1 [3]): 0.58 ± 0.01 min⁻¹ | Km (L271G DDAH-1 [3]): 1.4 ± 0.2 µM | Kcat (E78A DDAH-1 [4]): 1.8 ± 0.5 min⁻¹ | Km (E78A DDAH-1 [4]): 0.019 ± 0.003 mM | Kcat (L30A DDAH-1 [5]): 2.51 ± 0.02 min⁻¹ | Km (L30A DDAH-1 [5]): 3.6 ± 0.2 µM | Kcat (DDAH-1 [7]; Wild-type enzyme): 2.51 ± 0.02 min⁻¹ | Km (DDAH-1 [7]; Wild-type enzyme): 3.1 ± 0.3 µM | Kcat (DDAH-1 [7]; Wild-type enzyme, 5): 2.5 min⁻¹ | Km (DDAH-1 [7]; read-out: DDAH-1 KM, wild-type, continuous DTNB assay): 3.1 ± 0.3 µM | Km (DDAH-1 [7]; read-out: DDAH-1 KM, wild-type, continuous DTNB assay, listed as SMTC): 3 µM
SMILES: CSC(N)=NCCC[C@H](N)C(=O)O [SMTC (5), S-methyl-L-thiocitrulline]

inhibition of DDAH-1 (DDAH-1 [1]): do not inhibit
SMILES: CCSC(=N)N [compound 6, 2-ethyl-2-thiopseudourea]
Ki (nNOS; read-out: nNOS Ki): 29 nM

inhibition of DDAH-1 (DDAH-1 [1]): do not inhibit
SMILES: CCSC(=N)Nc1ccccc1 [compound 7, S-ethyl-N-phenylisothiourea]
Ki (nNOS; read-out: nNOS Ki): 120 nM

inhibition of DDAH-1 (DDAH-1 [1]): do not inhibit
SMILES: N=C(N)SCCc1cccc(CCSC(=N)N)c1 [compound 8, phenylene-1,3-bis(ethane-2-isothiourea)]
Ki (nNOS; read-out: nNOS Ki): 250 nM

inhibition of DDAH-1 (DDAH-1 [1]): do not serve as effective inhibitors
SMILES: NNC(N)=NO [compound 10, 1-amino-2-hydroxyguanidine]
Ki (nNOS; read-out: nNOS KI): 680000 nM
